From PubChem
Rows were chosen to be rich in hits. Some 9.4% of all compounds tested hit in one or more screens of this group.
Beta cell apopt – beta cell apoptosis inhibition; INS-1E cytokine-induced death, ATP luminescence, 48 h; percent of positive-control rescue, neutral wells zero; protection from apoptosis, % (no concentration beside the values); 300,000 compounds, 0.8% hits;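 active means Every replicate reaches about 75%, or at least half do and their mean reaches it too, limit read from the data; inconclusive means At least half of replicates reach the limit but their mean does not; inactive means Under half of replicates reach the limit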;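 further: 0% = cytokine-treated negative control wells and 100% = positive control rescue; higher means more ATP so stronger rescue from cytokine killing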
T cruzi inh – blocks replication of Trypanosoma cruzi | T. cruzi beta-gal in NIH3T3, luminescence, 90 h | inhibition, % (no concentration beside the values) | 300,000 compounds, 1.4% hits | AID 1885;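 active means mean inhibition across valid replicates above about 55%, limit read from the data; inconclusive means mean below that limit but half or more replicates reach it; inactive means mean below it, under half of replicates reach it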;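 further: signal also drops with host cell toxicity which is not excluded here; 0% = plate median of DMSO wells and 100% = zero luminescence signal; higher percent means less beta-gal luminescence so fewer parasites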
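Read-out: Parasite load inhibition, % | Test system: Mouse NIH/3T3 fibroblasts infected with β-gal-expressing T. cruzi Tulahuen C4 | Amount: 5,000 cells/well | Medium: DMEM, 2% fetal bovine serum | Signal: GalScreen β-gal luminescence, detergent lysis, 60 min | Timing: 3 h attach, ≥90 h co-culture | Also added: Tulahuen C4 trypomastigotes, 5000/well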
CSC inhib – blocks cancer stem cells. inhibition, % at 7.5 µM. AID 2717. 300,000 compounds, 1.1% hits. cancer stem cell-like cells viability, luminescence; in the data active means inhibition above about 75%; inconclusive means no clear call, values can overlap the other calls; tested in HMLE shEcad cells
Lmaj promast – Leishmania major promastigote growth inhibition; Leishmania major promastigotes, resazurin fluorescence viability; inhibition, % at 10 µM; 200,000 compounds, 9% hits; AID 1063; in the data active means inhibition above about 50%;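 further: promastigotes grown with compound for 44 hours at 28 °C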
Mdm2 MdmX PPI – inhibitors of human Mdm2/MdmX interaction; 330,000 compounds, 3% hits; AID 485346; inhibition, % at 8 µM; SaOS-2 split-luciferase Mdm2/MdmX complementation, luminescence;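 active means inhibition of at least 50% at 8 µM in the primary screen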
Target sequence (O15151 whole entry, looked up): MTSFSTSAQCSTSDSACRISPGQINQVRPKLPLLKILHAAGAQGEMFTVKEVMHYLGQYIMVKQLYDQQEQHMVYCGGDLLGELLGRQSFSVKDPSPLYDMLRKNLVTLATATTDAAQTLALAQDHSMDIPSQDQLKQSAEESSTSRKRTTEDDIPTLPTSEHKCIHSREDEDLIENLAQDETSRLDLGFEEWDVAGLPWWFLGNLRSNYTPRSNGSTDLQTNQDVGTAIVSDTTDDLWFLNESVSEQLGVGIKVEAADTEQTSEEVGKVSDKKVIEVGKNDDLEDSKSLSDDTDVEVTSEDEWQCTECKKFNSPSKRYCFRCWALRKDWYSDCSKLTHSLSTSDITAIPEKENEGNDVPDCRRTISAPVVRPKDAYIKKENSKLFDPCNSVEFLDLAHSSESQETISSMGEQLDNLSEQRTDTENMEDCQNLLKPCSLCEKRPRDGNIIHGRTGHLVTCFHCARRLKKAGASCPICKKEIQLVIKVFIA
Target sequence (Q00987 whole entry, looked up): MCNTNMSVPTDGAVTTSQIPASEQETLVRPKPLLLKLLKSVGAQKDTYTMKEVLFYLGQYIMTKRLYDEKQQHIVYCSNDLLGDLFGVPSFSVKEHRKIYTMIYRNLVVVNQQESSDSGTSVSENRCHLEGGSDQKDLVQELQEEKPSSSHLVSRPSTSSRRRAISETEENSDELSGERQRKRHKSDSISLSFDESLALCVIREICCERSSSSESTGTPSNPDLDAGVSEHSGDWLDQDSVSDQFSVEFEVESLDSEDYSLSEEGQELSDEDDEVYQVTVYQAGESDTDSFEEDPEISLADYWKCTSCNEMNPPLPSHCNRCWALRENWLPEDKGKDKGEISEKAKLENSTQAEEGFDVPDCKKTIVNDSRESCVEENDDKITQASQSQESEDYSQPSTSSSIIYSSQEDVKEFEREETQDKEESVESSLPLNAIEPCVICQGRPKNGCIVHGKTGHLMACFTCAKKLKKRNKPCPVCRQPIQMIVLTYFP
SKKanGAS inh – SKKanGAS growth inhibition. S. pyogenes SKKanGAS, kanamycin growth, BacTiter-Glo, 6 h. inhibition, % at 7.5 µM. 300,000 compounds, 1.3% hits;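 active means mean replicate score, as percent of positive control median, at least 50; inconclusive means mean below 50 but one replicate at or above 50; inactive means mean and every replicate below 50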;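 further: strain carries kanamycin resistance gene driven by streptokinase promoter and grows in 40 µg/ml kanamycin; loss of luminescence reflects streptokinase promoter inhibition or plain growth inhibition; 0% = median of DMSO wells and 100% = positive control at its reference dose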
* hit, by the source's call; ? = inconclusive; nt = not tested or not shown.

SMILES	Beta cell apopt	T cruzi inh	CSC inhib	Lmaj promast	Mdm2 MdmX PPI	SKKanGAS inh
CCCOc1ccc(Cl)cc1/C=C1/C(=O)ON=C1C	-7	1	3	nt	6	-4
O=C(CSc1nc2ccccc2[nH]1)N1CCN(S(=O)(=O)c2ccc(Cl)cc2)CC1	-9	11	-6	64*	-5	3
CCC(=O)Nc1ccc(N2CCCCC2)cc1	0	-3	16	-2	26	3
COc1ccc(/C=C2\SC(=S)N(CCCC(=O)N3CCN(C)CC3)C2=O)cc1	-21	60*	30	nt	26	11
COc1ccc(-c2[nH]c(-c3ccc(SC)cc3)nc2SCC(=O)Nc2nccs2)cc1	-3	5	41	96*	0	30
NC(=O)CC(NC(=O)Cc1ccc(Br)cc1)c1ccc(NC2CCCCCC2)c([N+](=O)[O-])c1 (stereo not given)	-8	-11	76*	nt	39	18
COc1ccc(OC)c(S(=O)(=O)NC2CCCCNC2=O)c1 (stereo not given)	nt	-3	nt	nt	16	-4
O=C(Nc1ccc(Cl)cc1Cl)NC1CCCC1	3	17	10	-6	0	5
O=C(NCCCOc1cccc(CN2CCCCC2)c1)c1ccc(Cl)c(Cl)c1	9	39	nt	66*	27	-4
COc1ccc2c(-c3ccc(OCCN4CCOCC4)cc3)c(-c3ccccc3OC)sc2c1	nt	nt	nt	nt	7	nt
O=C(Sc1ccc(Cl)cc1)c1cccc(Cn2cc(C(F)(F)F)ccc2=O)c1	-18	33	11	nt	4	9
COCCCN1C(=O)c2[nH]nc(-c3cc(C)cc(C)c3O)c2C1c1ccc(O)c(OC)c1 (stereo not given)	nt	0	-7	9	23	8
CCN(CC(=O)N1CCC(C(N)=O)CC1)S(=O)(=O)c1ccc(Cl)cc1	-4	16	-4	nt	-10	3
Cc1nnc(SCC(=O)NNC(=O)c2ccccc2)n1-c1ccccc1	-2	13	-8	66*	6	17
Cc1cccc(NC(=O)c2nc[nH]c2C(=O)N[C@@H](CC(C)C)C(=O)OCc2ccccc2)c1	-5	21	nt	nt	11	92*
N=c1n(CCN2CCCCC2)c2ccccc2n1CC(=O)c1ccc(Cl)c(Cl)c1	39	30	103*	nt	42	-5
Cc1cccc(-n2cc3c(=O)n(C)c(=O)n(C)c3c2)c1	-20	12	-3	7	12	6
O=C(CCSc1ccccc1)NNC(=O)c1ccccc1F	0	-9	5	nt	17	0
CCN(CC)CCn1c2c(c(SCC(=O)Nc3cc(C)on3)nc1=O)CCCC2	-7	26	-20	nt	15	-3
CCC(C)N1CCC2(CC1)N=c1c(c3c4c5c(C)c(O)c3c(O)c1=NC(=O)C(C)=CC=C[C@H](C)[C@H](O)[C@@H](C)[C@@H](O)[C@@H](C)[C@H](OC(C)=O)[C@H](C)[C@@H](OC)C=CO[C@@](C)(O5)C4=O)N2 (stereo not given in full)	10	nt	5	nt	17	nt
CCCOc1ccccc1N/C(N)=N/c1nc(C)cc(C)n1	11	26	-2	90*	35	-2
CC(=O)N(Cc1cccnc1)c1cccc(-c2nc3ccccc3s2)c1	-1	59*	26	100*	-22	-2
CCS(=O)(=O)N1CCN(c2ccc(C(=O)NC3C4CC5CC(C4)CC3C5)cc2[N+](=O)[O-])CC1 (stereo not given)	61	68*	42	52*	7	18
O=C(Nc1ccc2ccccc2c1)c1ccc(Cl)cc1Cl	-9	11	10	nt	-221	32
COc1ccc(CC2(CO)CCN(Cc3nc(C(C)C)cs3)CC2)cc1	4	68*	-5	91*	12	2
SMILES	Beta cell apopt	T cruzi inh	CSC inhib	Lmaj promast	Mdm2 MdmX PPI	SKKanGAS inh
CC(C)C[C@H](NC(=O)N1c2ccccc2NC(=O)[C@@H]1C(C)C)C(=O)N1CCC[C@@H]1C(=O)O	-3	-4	-9	nt	-4	-6
O=C(CN(Cc1ccccc1)S(=O)(=O)c1ccccc1)N/N=C/c1ccc([N+](=O)[O-])cc1	0	18	-2	28	16	8
COc1ccc(CNc2nc(NCc3ccc(OC)c(OC)c3)n(C(=O)c3cccs3)n2)cc1OC	-14	35	11	97*	39	19
Cc1ccc(C(c2nnnn2C2CCCCC2)N2CCc3ccccc32)cc1 (stereo not given)	9	34	-7	53*	-6	20
O=[N+]([O-])c1ccccc1-c1ccc(/C=N/n2cnnc2)o1	-4	17	0	-1	-10	-4
CSc1cccc(CN2CCCC(CO)(Cc3cccc(Cl)c3)C2)c1 (stereo not given)	9	62*	31	1	20	25
CCOC(=O)Cn1c(=NC(=O)CN2C(=O)CCC2=O)sc2cc(S(N)(=O)=O)ccc21	-4	-18	-16	-8	0	-3
CNC(=O)C1=C(C)Nc2nc3ccccc3n2C1c1ccc(F)cc1 (stereo not given)	-5	-9	-26	nt	13	-10
O=C1OC(c2cccs2)=N/C1=C\c1ccc(-c2cccc(Cl)c2)o1	2	-9	4	2	14	2
O=C(c1cccc(C(F)(F)F)c1)N1CCCC1	-3	-3	-11	-6	-4	0
N#C/C(=C\c1cc2ccccc2nc1N1CCCCC1)C(N)=O	-2	nt	-6	76*	nt	nt
Cc1cc(SCC(=O)Nc2ccc(O)cc2)n2nc(C)c(-c3ccccc3)c2n1	10	-6	27	nt	21	2
Cc1ccc(C(c2nnnn2C2CCCC2)N2CCN3CCCC3C2)cc1 (stereo not given)	-3	-2	11	87*	15	-2
O=C(NCCc1nc2ccccc2[nH]1)c1ccc(Cl)c([N+](=O)[O-])c1	0	40	-1	4	6	11
COc1ccc(F)cc1C(=O)C1CCCN(C(=O)CCN2CCCCO2)C1 (stereo not given)	-2	7	-11	-3	26	-3
COC(=O)c1ccc(NC(=O)CN2CCN(S(=O)(=O)c3cc(Cl)ccc3OC)CC2)cc1	-3	13	17	99*	-17	5
CC(=O)NC(Cc1ccccc1)C(=O)OCC(=O)c1ccc(Cl)cc1 (stereo not given)	-8	-9	-7	25	-13	0
O=C(Nc1ncc(Cc2cccc([N+](=O)[O-])c2)s1)c1ccco1	1	11	97*	8	-32	4
C/C(=N\NC(=O)c1ccc(C)cc1)c1c(C)[nH]n(-c2ccccc2)c1=O	91*	51	36	nt	21	56*
COc1ccc(C(=O)O)cc1S(=O)(=O)NCCc1ccccn1	-5	1	-4	nt	27	-21
O=C(Nc1ccc2oc(=O)ccc2c1)c1cc2ccccc2o1	12	-2	10	-2	-112	1
O=C(CN(Cc1ccccc1)S(=O)(=O)c1ccc2c(c1)OCCO2)N/N=C/c1cccc(Br)c1	-21	21	-33	80*	16	13
